Assay outcomes (PubChem BioAssay)
Rows were chosen to be rich in hits. Some 1.7% of all compounds tested hit in one or more screens of this group.
TPT1 inhibitor – C. albicans TPT1 enzyme inhibition | recombinant caTPT1, FP RNA substrate dephosphorylation | 300,000 tested, 0.81% active | inhibition, % at 5 µM;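 active = inhibition above the mean of all tested compounds plus 3 SD, set per screening campaign, cut at about 24% in these data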;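 also: plate controls were DMSO alone for no effect and ferristatin control at 100 nM for full effect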
HNF4A DNA FP – change in binding of human HNF4 alpha to DNA; AID 1224865; P41235; 360,000 tested, 0.3% active; activity change, % at 10 µM; HNF4a-FITC DNA binding, fluorescence polarization, 1 h; in the data active = activity change above about 30%, passing the limit was not always enough
Rev-erbA mod – modulates human Rev-erb alpha binding to DNA; Rev-erbα–FITC-DNA binding, fluorescence polarization, 90 min; 370,000 tested, 0.79% active; AID 1259318; P20393; activity, % at 10 µM;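 active = activity above about 14%, limit read from the data; passing the limit was not always enough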;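 also: 0% = DMSO wells with 35 nM protein and 100% = DMSO wells with 750 nM protein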
CSN inh – inhibitors of human CSN-mediated cullin deneddylation | inhibition, % at 12.5 µM | Purified CSN, SCF-Nedd8-OG deneddylation, fluorescence polarization | 360,000 tested, 0.38% active | Q92905;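 active = pattern-corrected inhibition above about 35%, with an unprinted fluorescence ratio check between 0.5 and 1.5, limit read from the data, passing the limit was not always enough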;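 also: 0% = enzyme with substrate and 100% = substrate without enzyme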
Target sequence (Q92905 whole entry, looked up, one chain of several): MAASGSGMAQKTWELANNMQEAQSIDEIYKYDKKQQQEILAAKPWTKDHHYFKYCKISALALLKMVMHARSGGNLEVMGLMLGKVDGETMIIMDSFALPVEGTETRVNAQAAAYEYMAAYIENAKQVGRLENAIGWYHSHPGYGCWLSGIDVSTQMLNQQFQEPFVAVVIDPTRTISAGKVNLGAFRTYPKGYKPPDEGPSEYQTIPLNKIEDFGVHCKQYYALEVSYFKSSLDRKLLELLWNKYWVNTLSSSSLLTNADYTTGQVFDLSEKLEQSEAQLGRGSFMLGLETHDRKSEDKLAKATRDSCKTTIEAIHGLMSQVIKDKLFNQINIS
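Assay system: purified human Csn5 enzyme expressed in HEK293T cells; measure: % inhibition; also added: SCFSkp2-Nedd8OG substrate at 10 nM final; technique: fluorescence polarization; times: reaction 90 min, room temperature; medium: Tris buffer pH 7.5, NaCl, DTT, Tween-20, trehalose, ovalbumin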
Rev-erbA confirm – Rev-erb alpha (human) modulation, hit confirmation; Rev-erb alpha FITC-DNA binding, fluorescence polarization, 90 min; 3,000 tested, 61% active; activation, % at 25 µM; shares compounds with Rev-erbA mod;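 active = activation at or above a set limit, or at least 3 SD above the negative control mean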;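 also: 0% = 35 nM protein with DMSO and 100% = 750 nM protein high control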
An asterisk follows results filed as active.

For Nc1nc2c(ncn2[C@@H]2O[C@H](C(=O)NCC3CCCCC3)[C@@H](O)[C@H]2O)c(=O)[nH]1 the results were Rev-erbA mod -1.
Screening COC(=O)C1=C(C)N(C)C(=NCc2ccccc2)NC1c1ccc(F)cc1 (centres undefined) returned Rev-erbA mod -5.
For Cc1cc2cc(CN(Cc3ccco3)C(=O)C3CCCCC3)c(=O)[nH]c2cc1C the results were TPT1 inhibitor -1, HNF4A DNA FP 2, Rev-erbA mod 43*, CSN inh -2 and Rev-erbA confirm 44*.
For Cc1nn(-c2ccccc2)c2sc(C(=O)NCCc3ccc(Cl)cc3)cc12 the results were Rev-erbA mod -3.
COC(=O)C1=CN(c2ccc(N3CCOCC3)cc2)C(N)=C(C#N)C1c1cccc(F)c1 (centres undefined) was read as HNF4A DNA FP 3, Rev-erbA mod 24*, CSN inh 0 and Rev-erbA confirm 8.
CN(C)c1cccc2c(S(=O)(=O)NCC3CCN(C(=O)C(=O)c4cccs4)CC3)cccc12 was read as Rev-erbA mod -3.
`Cc1ccc(C2NC(=O)c3n[nH]c(C)c32)cc1` (centres undefined) gave Rev-erbA mod 0.
`COc1ccc(-c2ccc3c(c2)c(Sc2ccccc2)c(-c2ccccc2)n3C)cc1` gave HNF4A DNA FP 0, Rev-erbA mod 3 and CSN inh 1.
For O=S(=O)(NCCOc1ccccc1F)c1cccc(Br)c1 the results were HNF4A DNA FP 2, Rev-erbA mod 18*, CSN inh -8 and Rev-erbA confirm 2.
`Cc1c(C(C)(C)C)s/c(=N/S(=O)(=O)c2ccccc2)n1C` gave TPT1 inhibitor 0, HNF4A DNA FP -3, Rev-erbA mod 6 and CSN inh -5.
`CCOC(=O)C1=C(C)N=c2s/c(=C\c3ccc(OCC(=O)O)cc3)c(=O)n2C1c1ccc(Cl)cc1` (centres undefined) gave HNF4A DNA FP 6, Rev-erbA mod -4 and CSN inh 32.
COc1ccc(NC(=O)c2cc3nc(-c4ccccc4)cc(-c4ccccc4)n3n2)c(OC)c1 was read as TPT1 inhibitor 3, HNF4A DNA FP -7, Rev-erbA mod 21*, CSN inh 1 and Rev-erbA confirm 14.
CCC[C@H]1[C@@H](NCc2cccs2)CC[C@@]23CCCN2C(=O)CCC[C@@H]13 was read as Rev-erbA mod 21* and Rev-erbA confirm 11*.
`O=C1OC(c2ccccc2)(c2ccccc2)c2ccsc21` gave HNF4A DNA FP 4, Rev-erbA mod 23*, CSN inh 5 and Rev-erbA confirm 20*.
Screening O=C(Nc1ccccc1)c1cccc(-c2nnc(-c3ccccc3)o2)c1 returned TPT1 inhibitor -3, HNF4A DNA FP -2, Rev-erbA mod 30*, CSN inh -5 and Rev-erbA confirm 10.
`Cc1nc(NC(=O)C2CC2)sc1C(=O)Nc1ccc(Br)cc1` gave TPT1 inhibitor -3, HNF4A DNA FP -1, Rev-erbA mod 38*, CSN inh -2 and Rev-erbA confirm 27*.
COc1ccc(-c2cc(C(F)(F)F)n3nc(C(=O)Nc4cc(C)on4)cc3n2)cc1OC was read as TPT1 inhibitor -6, HNF4A DNA FP -6, Rev-erbA mod 34*, CSN inh 3 and Rev-erbA confirm 26*.
Screening COc1ccc(N/C=C(\C=C\C#N)S(=O)(=O)c2ccccc2)cc1 returned TPT1 inhibitor 5, HNF4A DNA FP 1, Rev-erbA mod 22*, CSN inh 0 and Rev-erbA confirm 3.
`C(=N\Nc1nncc2ccccc12)/c1cccnc1` gave Rev-erbA mod -6.
